Measured values taken from ChEMBL document CHEMBL1255341, “Effect of ketoconazole on the pharmacokinetics of maribavir in healthy adults” (Antimicrob Agents Chemother, 2008).

Columns and labels:
Homo sapiens [1] = experiment: AUC (0 to infinity) in human assessed as VP 44469 at 400 mg, po administered with 400 mg ketoconazole after 7 days; type: ADME, organism-based, Plasma; parameters: dose 400 mg, route oral, time infinity; settings: in vivo, 168 h
Procedure, shortened: (§1)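 Healthy adults (n = 20) in a two-sequence crossover with a 1-week washout. Single oral 400 mg dose after overnight fast, 4 h post-dose fast; ketoconazole 400 mg oral given 1 h before in the combination period. Plasma sampled predose and 0.5–24 h; validated LC-MS/MS after solid-phase extraction (5–1,000 ng/ml). AUC0-t by log-linear trapezoidal method; AUC0-∞ = AUC0-t + Clast/λz.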

[2] = AUC (0 to infinity) in human at 400 mg, po after 24 hrs; type: ADME, organism-based; parameters: dose 400 mg, route oral, time infinity; settings: plasma; procedure, shortened: as §1
Homo sapiens [3] = experiment: Drug excretion in human assessed as VP 44469 at 400 mg, po administered with 400 mg ketoconazole […]; type: ADME, organism-based; settings: in vivo
[4] = Cmax in human plasma at 400 mg, po after 24 hrs; type: ADME, organism-based; parameters: dose 400 mg, route oral
Procedure, shortened: (§2)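 Fasted healthy adults got a single oral 400 mg dose, alone or 1 h after ketoconazole 400 mg orally, in crossover periods separated by 1 week. Blood taken predose and at 0.5, 1, 1.5, 2, 3, 4, 6, 8, 12, 16, 24 h; analytes measured by validated LC-MS/MS. Cmax and tmax read from the profiles; tmax ranks compared by ANOVA.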

Homo sapiens [5] = experiment: AUC (0 to t) in human assessed as VP 44469 at 400 mg, po administered with 400 mg ketoconazole after 7 days; type: ADME, organism-based, Plasma; settings: in vivo, 168 h; procedure, shortened: as §1
[6] = AUC (0 to t) in human at 400 mg, po administered with 400 mg ketoconazole after 7 days; type: ADME, organism-based; settings: plasma; procedure, shortened: as §1
Homo sapiens [7] = experiment: Cmax in human plasma assessed as VP 44469 at 400 mg, po administered with 400 mg ketoconazole after 7 days; type: ADME, organism-based; parameters: dose 400 mg, route oral; settings: in vivo, 168 h; procedure, shortened: as §2
Homo sapiens [8] = experiment: Terminal elimination half-life in human assessed as VP 44469 at 400 mg, po after 24 hrs; type: ADME, organism-based; settings: in vivo
Procedure, shortened: (§3)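 Crossover in healthy adults: single fasted oral 400 mg dose, alone or 1 h after oral ketoconazole 400 mg, with a 1-week washout. Plasma drawn predose through 24 h and assayed by LC-MS/MS. λz from log-linear terminal-phase regression; t1/2 = 0.693/λz; CL/F = dose/AUC0-∞; Vz/F = dose/(λz × AUC0-∞). Nominal times used.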

Homo sapiens [9] = experiment: Terminal elimination half-life in human assessed as VP 44469 at 400 mg, po administered with 400 mg ketoconazole after 7 days; type: ADME, organism-based; settings: in vivo, 168 h; procedure, shortened: as §3
Homo sapiens [10] = experiment: Tmax in human plasma assessed as VP 44469 at 400 mg, po administered with 400 mg ketoconazole after 7 days; type: ADME, organism-based; settings: in vivo, 168 h; procedure, shortened: as §2
Homo sapiens [11] = experiment: Toxicity in human assessed as adverse event at 400 mg, po after 24 hrs; type: organism-based; settings: in vivo
Procedure, shortened: (§4)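 Healthy volunteers (20 enrolled) given single oral 400 mg doses, with or without oral ketoconazole 400 mg 1 h before, in crossover with a 1-week washout. The investigator recorded all adverse events, grading severity and drug relatedness. Clinical labs ran the day before and after dosing, ECGs predose and at 2 and 4 h, and liver tests at the day-15 follow-up.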

Homo sapiens [12] = experiment: Apparent oral clearance in human assessed as VP 44469 at 400 mg, po administered with 400 mg ketoconazole after 7 days; type: ADME, organism-based; settings: in vivo, 168 h; procedure, shortened: as §3
[13] = AUC (0 to infinity) in human at 400 mg, po administered with 400 mg ketoconazole after 7 days; type: ADME, organism-based; parameters: dose 400 mg, time infinity, route oral; settings: plasma; procedure, shortened: as §1
Homo sapiens [14] = experiment: Volume of distribution with respect to oral bioavailability in human assessed as VP 44469 at 400 mg, po after 24 hrs; type: ADME, organism-based; settings: in vivo; procedure, shortened: as §3
Homo sapiens [15] = experiment: Renal clearance in human assessed as VP 44469 at 400 mg, po administered with 400 mg ketoconazole […]; type: ADME, organism-based, Kidney; settings: in vivo
Homo sapiens [16] = experiment: Toxicity in human assessed as dysgeusia at 400 mg, po administered with 400 mg ketoconazole after 7 days; type: organism-based; settings: in vivo, 168 h; procedure, shortened: as §4
Homo sapiens [17] = experiment: Tmax in human plasma assessed as VP 44469 at 400 mg, po after 24 hrs; type: ADME, organism-based; settings: in vivo; procedure, shortened: as §2
Homo sapiens [18] = experiment: Renal clearance in human assessed as VP 44469 at 400 mg, po after 24 hrs; type: ADME, organism-based, Kidney; settings: in vivo
Procedure, shortened: (§5)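 24-h urine collected from the first void after the oral 400 mg dose, given alone or 1 h after ketoconazole 400 mg, in a crossover of healthy adults. Amount excreted (Ae) measured by LC-MS/MS after solid-phase extraction. Renal clearance = Ae/AUC0-24 from plasma sampled over 24 h.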

[19] = Terminal elimination half-life in human at 400 mg, po administered with 400 mg ketoconazole after 7 days; type: ADME, organism-based; settings: in vivo; procedure, shortened: as §3
Homo sapiens [20] = experiment: Drug excretion in human assessed as VP 44469 at 400 mg, po after 24 hrs; type: ADME, organism-based; settings: in vivo; procedure, shortened: as §5
[21] = Renal clearance in human at 400 mg, po administered with 400 mg ketoconazole after 7 days; type: ADME, organism-based, Kidney; settings: in vivo; procedure, shortened: as §5
[22] = AUC (0 to t) in human at 400 mg, po after 24 hrs; type: ADME, organism-based; parameters: time < 24 hr, dose 400 mg, route oral; settings: plasma; procedure, shortened: as §1
Homo sapiens [23] = experiment: Drug excretion in human at 400 mg, po administered with 400 mg ketoconazole […]; type: ADME, organism-based; settings: in vivo; procedure, shortened: as §5
[24] = Volume of distribution with respect to oral bioavailability in human at 400 mg, po after 24 hrs; type: ADME, organism-based; settings: in vivo, read-out: Vss/F; procedure, shortened: as §3
Homo sapiens [25] = experiment: Toxicity in human assessed as adverse event at 400 mg, po administered with 400 mg ketoconazole after 7 days; type: organism-based; settings: in vivo, 168 h; procedure, shortened: as §4
[26] = Terminal elimination half-life in human at 400 mg, po after 24 hrs; type: ADME, organism-based; settings: in vivo; procedure, shortened: as §3
Homo sapiens [27] = experiment: Cmax in human plasma assessed as VP 44469 at 400 mg, po after 24 hrs; type: ADME, organism-based; parameters: dose 400 mg, route oral; settings: in vivo; procedure, shortened: as §2
Homo sapiens [28] = experiment: Volume of distribution with respect to oral bioavailability in human assessed as VP 44469 at 400 mg, po administered with 400 mg ketoconazole after 7 days; type: ADME, organism-based; settings: in vivo, 168 h; procedure, shortened: as §3
Homo sapiens [29] = experiment: AUC (0 to t) in human assessed as VP 44469 at 400 mg, po after 24 hrs; type: ADME, organism-based, Plasma; parameters: dose 400 mg, time < 24 hr, route oral; settings: in vivo; procedure, shortened: as §1
Homo sapiens [30] = experiment: Toxicity in human assessed as dysgeusia at 400 mg, po after 24 hrs; type: organism-based; settings: in vivo; procedure, shortened: as §4
Homo sapiens [31] = experiment: Apparent oral clearance in human assessed as VP 44469 at 400 mg, po after 24 hrs; type: ADME, organism-based; settings: in vivo; procedure, shortened: as §3
[32] = Cmax in human plasma at 400 mg, po administered with 400 mg ketoconazole after 7 days; type: ADME, organism-based; parameters: dose 400 mg, route oral; procedure, shortened: as §2
Homo sapiens [33] = experiment: Toxicity in human assessed as headache at 400 mg, po administered with 400 mg ketoconazole after 7 days; type: organism-based; settings: in vivo, 168 h; procedure, shortened: as §4
[34] = Apparent oral clearance in human at 400 mg, po after 24 hrs; type: ADME, organism-based; settings: in vivo; procedure, shortened: as §3
Homo sapiens [35] = experiment: Drug excretion in human at 400 mg, po after 24 hrs; type: ADME, organism-based; settings: in vivo; procedure, shortened: as §5
[36] = Volume of distribution with respect to oral bioavailability in human at 400 mg, po administered with 400 mg ketoconazole after 7 days; type: ADME, organism-based; settings: in vivo, read-out: Vss/F; procedure, shortened: as §3
Homo sapiens [37] = experiment: AUC (0 to infinity) in human assessed as VP 44469 at 400 mg, po after 24 hrs; type: ADME, organism-based, Plasma; parameters: dose 400 mg, time infinity, route oral; settings: in vivo; procedure, shortened: as §1
[38] = Tmax in human plasma at 400 mg, po administered with 400 mg ketoconazole after 7 days; type: ADME, organism-based; procedure, shortened: as §2
[39] = Tmax in human plasma at 400 mg, po after 24 hrs; type: ADME, organism-based; procedure, shortened: as §2
[40] = Apparent oral clearance in human at 400 mg, po administered with 400 mg ketoconazole after 7 days; type: ADME, organism-based; settings: in vivo; procedure, shortened: as §3

- AUC (Homo sapiens [1]): 20.5 µg·h/mL
- AUC(0-inf) [2]: 126 µg·h/mL
- Activity (Homo sapiens [3]): 95 mg
- Cmax [4]: 19800 ng/mL
- AUC (Homo sapiens [5]): 14.7 µg·h/mL
- AUC(0-t) at 168 h [6]: 173 µg·h/mL
- Cmax (Homo sapiens [7]): 1 µg/mL
- t1/2 (Homo sapiens [8]): 6.83 h
- t1/2 (Homo sapiens [9]): 11.8 h
- Tmax (Homo sapiens [10]): 5.5 h
- CL/F (Homo sapiens [12]): 21.1 L/h
- AUC(0-inf) [13]: 194 µg·h/mL
- Vss/F (Homo sapiens [14]): 235 L
- CL_renal (Homo sapiens [15]): 6876 mL/h
- Tmax (Homo sapiens [17]): 2.5 h
- CL_renal (Homo sapiens [18]): 7637 mL/h
- half-life [19]: 413 min
- Activity (Homo sapiens [20]): 110 mg
- CL renal at 168 h [21]: 0.953 mL/min
- AUC(0-t) at 24 h [22]: 119 µg·h/mL
- Activity (Homo sapiens [23]): 9.86 mg
- Vd/F [24]: 27.5 L
- half-life [26]: 344 min
- Cmax (Homo sapiens [27]): 1.6 µg/mL
- Vz/F (Homo sapiens [28]): 342 L
- AUC (Homo sapiens [29]): 15.6 µg·h/mL
- CL/F (Homo sapiens [31]): 23.8 L/h
- Cmax [32]: 21800 ng/mL
- CL/F [34]: 59.3 mL/min
- Activity (Homo sapiens [35]): 4.12 mg
- Vd/F [36]: 21.6 L
- AUC (Homo sapiens [37]): 17.4 µg·h/mL
- Tmax [38]: 1.9 h
- Tmax [39]: 1.7 h
- CL/F [40]: 38.7 mL/min
SMILES: CC(C)Nc1nc2cc(Cl)c(Cl)cc2n1[C@H]1O[C@@H](CO)[C@H](O)[C@@H]1O [MARIBAVIR]
- Activity (Homo sapiens [11]): 47%
- Activity (Homo sapiens [16]): 35%
- Activity (Homo sapiens [25]): 45%
- Activity (Homo sapiens [30]): 47%
- Activity (Homo sapiens [33]): 10%
